Measurements reported in ChEMBL document CHEMBL3621126, “Difluoromethyl ketones: Potent inhibitors of wild type and carbamate-insensitive G119S mutant Anopheles gambiae acetylcholinesterase” (Bioorg Med Chem Lett, 2015).
In brackets after ≈: the same amount, converted by molar mass.

Tests used:
Acetylcholinesterase [1] = target: T1, Acetylcholinesterase (Anopheles gambiae, UniProt Q869C3); test: Inhibition of recombinant Anopheles gambiae wild type AChE after 60 mins by Ellman assay
Anopheles gambiae [2] = test: Insecticidal activity against Anopheles gambiae G3 assessed as mortality after 24 hrs; assay type: functional
Acetylcholinesterase [3] = target: T2, Acetylcholinesterase (Homo sapiens, UniProt P22303); test: Inhibition of recombinant human AChE after 10 mins by Ellman assay
Anopheles gambiae [4] = test: Insecticidal activity against Anopheles gambiae G3 assessed as fumigation mortality at 1000 ng/mL after 24 hrs by mason jar assay; assay type: functional; settings: G3, 24 h
How it was run: (§1)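 Fumigation of adult G3 An. gambiae in a sealed 1 L vessel, with % mortality read after 24 h. Nominal concentration was calculated from the inhibitor mass delivered and the vessel volume.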

Anopheles gambiae [5] = test: Insecticidal activity against Anopheles gambiae G3 assessed as torsal contact toxicity by measuring mortality after 24 hrs by filter paper based method; assay type: functional; settings: G3, 24 h
How it was run: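 Adult susceptible G3 An. gambiae were tested by the WHO treated-paper tarsal contact protocol. Papers were treated with ethanolic compound solutions and dried overnight. Mosquitoes were exposed 1 h and mortality recorded 24 h later.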

Acetylcholinesterase [6] = target: T2, Acetylcholinesterase; test: Inhibition of recombinant human AChE after 60 mins by Ellman assay
Acetylcholinesterase [7] = target: T1, Acetylcholinesterase; test: Inhibition of recombinant Anopheles gambiae wild type AChE after 10 mins by Ellman assay
[8] = Inhibition of recombinant Anopheles gambiae AChE G119S mutant after 60 mins by Ellman assay
[9] = Inhibition of Anopheles gambiae AChE G119S mutant after 10 mins by Ellman assay
Anopheles gambiae [10] = test: Insecticidal activity against Anopheles gambiae G3 assessed as torsal contact toxicity by measuring mortality at 1000 ug/mL after 24 hrs by filter paper based method; assay type: functional; settings: G3, 24 h
How it was run: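 Adult susceptible G3 An. gambiae were tested by the WHO treated-paper tarsal contact protocol. Papers were treated with ethanolic compound solutions at 1000 µg/mL and dried overnight. Mosquitoes were exposed 1 h and mortality recorded after 24 h.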

Acetylcholinesterase [11] = target: T2, Acetylcholinesterase; test: Inhibition of recombinant human AChE by Ellman assay; settings: TDE = time-dependent effect
How it was run: (§2)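 Modified Ellman assay in microtiter plates with recombinant enzymes (human AChE, wild-type or G119S Anopheles gambiae AChE). Inhibitor preincubated 10 or 60 min at 23 ± 1°C, pH 7.7, 0.1% (v/v) DMSO, before adding substrate. Ten inhibitor concentrations were run alongside inhibitor-free control wells. IC50 was taken from sigmoidal plots of residual activity (v/v0) vs [I].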

[12] = target: Acetylcholinesterase (Anopheles gambiae) (UniProt Q869C3); test: Inhibition of recombinant Anopheles gambiae wild type AChE by Ellman assay; settings: TDE = time-dependent effect; how it was run: as §2
Anopheles gambiae [13] = test: Ratio of IC50 for recombinant Anopheles gambiae AChE G119S mutant to IC50 for recombinant wild type Anopheles gambiae AChE after 60 mins
Anopheles gambiae [14] = test: Insecticidal activity against Anopheles gambiae G3 assessed as mortality at 50 ng/insect after 24 hrs (reference value: 11 +/- 4%); assay type: functional
Anopheles gambiae [15] = test: Insecticidal activity against Anopheles gambiae G3 assessed as fumigation mortality at 10 ng/mL after 24 hrs by mason jar assay; assay type: functional; settings: G3, 24 h; how it was run: as §1
[16] = Inhibition of recombinant Anopheles gambiae AChE G119S mutant after 1380 mins by Ellman assay
How it was run: (§3)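 Recombinant G119S mutant An. gambiae AChE; modified Ellman assay in microtiter plates at 23 ± 1°C, pH 7.7, 0.1% (v/v) DMSO. Enzyme preincubated with inhibitor over a range of concentrations before substrate added; inhibitor-free controls flank 10 concentrations, right-hand control used for residual activity (v/v0). IC50 taken from sigmoidal plots of v/v0 versus [I].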

[17] = Inhibition of recombinant Anopheles gambiae AChE G119S mutant after 330 mins by Ellman assay; how it was run: as §3
Acetylcholinesterase [18] = target: Acetylcholinesterase (Electrophorus electricus, UniProt O42275); test: Inhibition of electric eel AChE
Sequence of Acetylcholinesterase (Electrophorus electricus, UniProt O42275) (O42275 whole entry): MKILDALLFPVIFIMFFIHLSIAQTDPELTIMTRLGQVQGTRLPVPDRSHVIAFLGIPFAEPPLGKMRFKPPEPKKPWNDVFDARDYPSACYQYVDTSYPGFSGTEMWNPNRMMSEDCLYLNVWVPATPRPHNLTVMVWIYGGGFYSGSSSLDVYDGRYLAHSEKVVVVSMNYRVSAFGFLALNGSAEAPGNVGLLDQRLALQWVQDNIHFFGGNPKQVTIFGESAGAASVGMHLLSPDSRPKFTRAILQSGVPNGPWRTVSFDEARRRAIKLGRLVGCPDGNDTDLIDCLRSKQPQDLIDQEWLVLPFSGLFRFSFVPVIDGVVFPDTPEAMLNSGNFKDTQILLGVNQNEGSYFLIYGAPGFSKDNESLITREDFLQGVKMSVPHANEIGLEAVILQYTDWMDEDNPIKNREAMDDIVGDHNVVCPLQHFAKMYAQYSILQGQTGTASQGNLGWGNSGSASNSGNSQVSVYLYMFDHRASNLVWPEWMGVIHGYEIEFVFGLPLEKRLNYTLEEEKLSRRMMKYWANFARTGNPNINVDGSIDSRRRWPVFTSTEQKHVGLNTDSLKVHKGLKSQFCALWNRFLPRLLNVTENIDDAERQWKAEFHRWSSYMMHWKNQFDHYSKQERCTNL

T1 sequence (Q869C3 whole entry): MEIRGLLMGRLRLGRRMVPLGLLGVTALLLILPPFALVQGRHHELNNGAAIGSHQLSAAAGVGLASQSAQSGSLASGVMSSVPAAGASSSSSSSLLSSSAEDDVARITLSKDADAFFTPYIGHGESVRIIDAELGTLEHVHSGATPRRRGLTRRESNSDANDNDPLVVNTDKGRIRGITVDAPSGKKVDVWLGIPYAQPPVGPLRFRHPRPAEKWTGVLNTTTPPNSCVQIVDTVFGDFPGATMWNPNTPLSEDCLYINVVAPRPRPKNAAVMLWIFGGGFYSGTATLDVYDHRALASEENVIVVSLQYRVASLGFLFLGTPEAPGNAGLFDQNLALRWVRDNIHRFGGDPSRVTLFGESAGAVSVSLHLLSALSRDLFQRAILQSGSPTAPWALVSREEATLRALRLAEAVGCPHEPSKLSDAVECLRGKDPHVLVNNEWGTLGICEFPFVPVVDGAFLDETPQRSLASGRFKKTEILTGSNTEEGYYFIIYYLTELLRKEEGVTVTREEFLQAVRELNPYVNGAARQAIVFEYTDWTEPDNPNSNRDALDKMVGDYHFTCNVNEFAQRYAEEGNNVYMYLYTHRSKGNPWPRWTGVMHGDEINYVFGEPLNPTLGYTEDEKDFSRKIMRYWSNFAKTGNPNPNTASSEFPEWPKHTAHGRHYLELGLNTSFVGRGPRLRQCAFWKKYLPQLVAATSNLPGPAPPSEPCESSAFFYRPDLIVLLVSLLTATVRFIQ
Sequence of Acetylcholinesterase (Anopheles gambiae) (Q869C3 39-737 limits assumed): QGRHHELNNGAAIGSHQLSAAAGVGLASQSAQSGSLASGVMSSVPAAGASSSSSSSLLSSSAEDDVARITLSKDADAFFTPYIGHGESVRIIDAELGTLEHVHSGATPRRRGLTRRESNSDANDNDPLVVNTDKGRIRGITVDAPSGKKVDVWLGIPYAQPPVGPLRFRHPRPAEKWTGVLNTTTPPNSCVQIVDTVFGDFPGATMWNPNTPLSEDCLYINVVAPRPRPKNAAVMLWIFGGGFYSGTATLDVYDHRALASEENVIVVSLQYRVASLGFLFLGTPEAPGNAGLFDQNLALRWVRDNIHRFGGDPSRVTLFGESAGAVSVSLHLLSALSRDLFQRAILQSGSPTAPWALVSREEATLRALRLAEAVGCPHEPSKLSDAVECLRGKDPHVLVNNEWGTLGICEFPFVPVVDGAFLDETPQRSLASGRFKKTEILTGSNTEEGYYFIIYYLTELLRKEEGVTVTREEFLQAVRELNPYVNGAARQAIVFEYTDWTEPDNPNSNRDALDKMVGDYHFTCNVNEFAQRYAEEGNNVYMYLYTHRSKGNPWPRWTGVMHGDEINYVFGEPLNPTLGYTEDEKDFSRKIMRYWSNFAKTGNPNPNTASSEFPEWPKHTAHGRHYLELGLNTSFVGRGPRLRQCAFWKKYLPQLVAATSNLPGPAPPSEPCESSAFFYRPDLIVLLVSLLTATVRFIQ
T2 sequence (P22303 whole entry): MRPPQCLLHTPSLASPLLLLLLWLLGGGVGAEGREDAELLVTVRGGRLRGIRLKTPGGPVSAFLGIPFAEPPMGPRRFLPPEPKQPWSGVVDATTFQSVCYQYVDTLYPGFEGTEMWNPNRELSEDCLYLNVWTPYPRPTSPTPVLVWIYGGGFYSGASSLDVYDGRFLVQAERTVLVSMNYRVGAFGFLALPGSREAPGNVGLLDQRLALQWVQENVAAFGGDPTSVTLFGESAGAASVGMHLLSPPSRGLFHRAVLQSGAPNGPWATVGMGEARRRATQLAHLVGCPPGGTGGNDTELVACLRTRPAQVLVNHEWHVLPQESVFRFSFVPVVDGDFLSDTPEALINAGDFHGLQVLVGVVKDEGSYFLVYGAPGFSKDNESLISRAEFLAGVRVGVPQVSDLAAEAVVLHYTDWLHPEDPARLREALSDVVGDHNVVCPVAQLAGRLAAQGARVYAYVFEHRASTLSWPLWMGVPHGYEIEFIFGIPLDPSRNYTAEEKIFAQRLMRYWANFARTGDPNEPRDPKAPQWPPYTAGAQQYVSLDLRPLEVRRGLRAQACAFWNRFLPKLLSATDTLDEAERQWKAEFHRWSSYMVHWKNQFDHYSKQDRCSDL

Row | Structure (SMILES) | IC50 (Acetylcholinesterase [1]) | LD50 (Anopheles gambiae [2]) | IC50 (Acetylcholinesterase [3]) | mortality at 1 µg/mL (Anopheles gambiae [4]) | LC50 (Anopheles gambiae [5]) | IC50 (Acetylcholinesterase [6]) | IC50 (Acetylcholinesterase [7]) | IC50 [8] | IC50 [9] | mortality at 1000 µg/mL (Anopheles gambiae [10]) | inhibition (Acetylcholinesterase [11]) | inhibition [12] | Ratio IC50 (Anopheles gambiae [13]) | mortality (Anopheles gambiae [14]) | mortality at 0.01 µg/mL (Anopheles gambiae [15]) | IC50 [16] | IC50 [17] | Ki (Acetylcholinesterase [18])
1 | CNC(=O)Oc1ccccc1OC(C)C [PROPOXUR] | 43.6 nM | 0.2 ng | 2300 nM | 0% | 32 µg/mL (≈ 153 µM) | 590 nM | 182 nM | > 10000 nM | > 10000 nM | 39% | – | – | – | – | – | – | – | –
2 | O=C(CF)c1cnn(C2CCCC2)c1 | 1540 nM | – | 2500 nM | – | – | 1310 nM | 5860 nM | > 10000 nM | > 10000 nM | 0% | – | – | – | – | – | – | – | –
3 | CC(C)(C)c1cccc(C(=O)C(F)F)c1 | – | – | 6.05 nM | – | – | – | – | – | – | 20% | – | – | – | – | – | – | – | –
4 | CC(C)Cn1cc(C(=O)C(F)(F)F)cn1 | 1040 nM | – | 591 nM | – | – | 678 nM | 950 nM | > 10000 nM | > 10000 nM | – | tde | tde | – | – | – | – | – | –
5 | C[Si](C)(C)c1cccc(C(=O)C(F)(F)F)c1 | 257 nM | – | 285 nM | – | – | 92.9 nM | 848 nM | 10100 nM | > 10000 nM | 10% | tde | tde | – | – | – | – | – | –
6 | CCC(C)n1cc(C(=O)CF)cn1 (stereo not drawn) | 2860 nM | – | 16900 nM | – | – | 18000 nM | 2750 nM | > 10000 nM | > 10000 nM | 65% | – | – | – | – | – | – | – | –
7 | CCC(C)n1cc(C(=O)C(F)F)cn1 (stereo not drawn) | 25.2 nM | – | 110 nM | – | – | 85.9 nM | 26.3 nM | 185 nM | 452 nM | 50% | – | – | – | – | – | – | – | –
8 | CCC(CC)n1cc(C(=O)C(F)(F)F)cn1 | 0.68 nM | – | 3.77 nM | 86% | – | 2.27 nM | 2.75 nM | 1730 nM | > 10000 nM | 40% | tde | tde | 2500 | 65% | – | – | – | –
9 | CCCC(C)n1cc(C(=O)C(F)F)cn1 (stereo not drawn) | 29.1 nM | – | 149 nM | – | – | 158 nM | 23.4 nM | 297 nM | 797 nM | 0% | – | – | – | – | – | – | – | –
10 | O=C(c1cnn(C2CCCC2)c1)C(F)F | 134 nM | – | 208 nM | – | – | 244 nM | 106 nM | 3390 nM | 3220 nM | 0% | – | – | – | – | – | – | – | –
11 | CCC(CC)n1cc(C(=O)CF)cn1 | 337 nM | – | 5290 nM | 8% | – | 5190 nM | 355 nM | 3000 nM | 2990 nM | 85% | – | – | – | – | – | – | – | –
12 | CC(C)(C)c1cccc(C(=O)CF)c1 | – | – | – | – | – | – | – | – | > 10000 nM | 50% | – | – | – | – | – | – | – | –
13 | COP(=O)(OC)OC=C(Cl)Cl [DICHLORVOS] | 60.1 nM | – | – | – | – | – | 324 nM | 300 nM | 1650 nM | – | – | – | – | 83% | 100% | – | – | –
14 | CC(C)n1cc(C(=O)C(F)F)cn1 | 430 nM | – | 802 nM | – | – | 869 nM | 354 nM | 8380 nM | 8290 nM | 50% | – | – | – | – | – | – | – | –
15 | CC(C)Cn1cc(C(=O)C(F)F)cn1 | 3950 nM | – | 9780 nM | – | – | 11000 nM | 3000 nM | > 10000 nM | > 10000 nM | – | – | – | – | – | – | – | – | –
16 | CC(C)n1cc(C(=O)C(F)(F)F)cn1 | 285 nM | – | 77.5 nM | – | – | 121 nM | 142 nM | > 10000 nM | > 10000 nM | 20% | tde | tde | – | – | – | – | – | –
17 | CCC(CC)n1cc(C(=O)C(F)F)cn1 | 1.22 nM | – | 28.8 nM | 57% | – | 35.2 nM | 1.01 nM | 125 nM | 680 nM | 0% | – | – | – | 21% | – | 25.1 nM | 36.7 nM | –
18 | CCCC(C)n1cc(C(=O)CF)cn1 (stereo not drawn) | 3290 nM | – | 24200 nM | – | – | 17600 nM | 3520 nM | > 10000 nM | > 10000 nM | 20% | – | – | – | – | – | – | – | –
19 | CC(=O)C(F)(F)CCC(C)(C)C | – | – | – | – | – | – | – | – | – | – | – | – | – | – | – | – | – | 1.6 nM
20 | O=C(c1cnn(C2CCCC2)c1)C(F)(F)F | 1.54 nM | – | 5.2 nM | – | – | 6.11 nM | 2.87 nM | 3520 nM | > 10000 nM | 40% | tde | tde | – | – | – | – | – | –
21 | CC(C)(C)c1cccc(C(=O)C(F)(F)F)c1 | 18.1 nM | – | 14.6 nM | – | – | 5 nM | 53.4 nM | 20800 nM | > 10000 nM | 8% | tde | tde | – | – | – | – | – | –
22 | CC(C)n1cc(C(=O)CF)cn1 | > 10000 nM | – | > 10000 nM | – | – | > 10000 nM | > 10000 nM | > 10000 nM | > 10000 nM | 85% | – | – | – | – | – | – | – | –
23 | CC(C)Cn1cc(C(=O)CF)cn1 | > 10000 nM | – | > 10000 nM | – | – | > 10000 nM | > 10000 nM | > 10000 nM | > 10000 nM | 20% | – | – | – | – | – | – | – | –
24 | CCCC(C)n1cc(C(=O)C(F)(F)F)cn1 (stereo not drawn) | 2.06 nM | – | 7.15 nM | – | – | 8.37 nM | 3.74 nM | 2000 nM | 19900 nM | 0% | tde | tde | – | – | – | – | – | –
25 | CCC(C)n1cc(C(=O)C(F)(F)F)cn1 (stereo not drawn) | 2.29 nM | – | 6.47 nM | – | – | 8.84 nM | 2.47 nM | 2340 nM | 8180 nM | 30% | tde | tde | – | – | – | – | – | –
